Measured values published in ChEMBL document CHEMBL1148376, “Synthesis, monoamine transporter binding properties, and behavioral pharmacology of a series of 3beta-(substituted phenyl)-2beta-(3'-substituted isoxazol-5-yl)tropanes” (J Med Chem, 2004).

What was measured:
[1] = molecular target: Sodium-dependent dopamine transporter (Rattus norvegicus, UniProt P23977); assay: Inhibitory concentration required to inhibit dopamine transporter DAT was determined by using [3H]WIN-35428 radioligand
In short: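 Competition binding at the DAT with 0.5 nM [3H]WIN35,428 (final concentration). Other procedures follow earlier published methods.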

[2] = test system: Mus musculus; assay: Percent change in locomotor activity in mice at 3 mg/kg i.p. in 1 h.; type: functional; settings: route intraperitoneal
In short: (§1)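 Mice habituated 1/2 h to photocell activity chambers, then injected ip with compound homogenized in 0.5% methyl cellulose (10 mL/kg); vehicle controls; N = 5 or 6 per dose. Photobeam interruptions recorded in 10-min bins for 4 h, grouped into 1-h bins; one-way ANOVA with Newman-Keuls post hoc test (p < 0.05).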

[3] = test system: Mus musculus; assay: Percent change in locomotor activity in mice at 3 mg/kg i.p. in 2 h.; type: functional; settings: route intraperitoneal; in short: as §1
[4] = test system: Mus musculus; assay: Percent change in locomotor activity in mice at 3 mg/kg i.p. in 3 h.; type: functional; settings: route intraperitoneal; in short: as §1
[5] = test system: Mus musculus; assay: Percent change in locomotor activity in mice at 3 mg/kg i.p. in 4 h.; type: functional; settings: route intraperitoneal; in short: as §1
[6] = test system: Mus musculus; assay: Percent change from vehicle in locomotor activity in mice at 0.3 mg/kg (ip) in 1 h; type: functional
[7] = test system: Mus musculus; assay: Percent change from vehicle in locomotor activity in mice at 0.3 mg/kg (ip) in 2 h; type: functional
[8] = test system: Mus musculus; assay: Percent change from vehicle in locomotor activity in mice at 0.3 mg/kg (ip) in 3 h; type: functional
[9] = test system: Mus musculus; assay: Percent change from vehicle in locomotor activity in mice at 0.3 mg/kg (ip) in 4 h; type: functional
[10] = test system: Mus musculus; assay: Percent change in locomotor activity in mice at 1 mg/kg i.p. in 1 h.; type: functional; settings: route intraperitoneal
[11] = test system: Mus musculus; assay: Percent change in locomotor activity in mice at 1 mg/kg i.p. in 2 h.; type: functional; settings: route intraperitoneal; in short: as §1
[12] = test system: Mus musculus; assay: Percent change locomotor activity in mice at 1 mg/kg i.p. in 3 h.; type: functional; settings: route intraperitoneal; in short: as §1
[13] = test system: Mus musculus; assay: Percent change in locomotor activity in mice at 1 mg/kg i.p. in 4 h.; type: functional; settings: route intraperitoneal; in short: as §1
[14] = organism: Mus musculus; assay: Effective dose for locomotor activity in mice in the peak hour.; type: functional
[15] = organism: Mus musculus; assay: Hour 1 ratio to cocaine was determined for locomotor activity in mice; type: functional
[16] = molecular target: T1, Norepinephrine transporter (Rattus norvegicus, UniProt Q9WTR4); assay: Binding affinity towards norepinephrine transporter was determined using [3H]nisoxetine radioligand.
In short: (§2)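 Competition binding at the NET with 0.5 nM [3H]nisoxetine (final concentration). Other procedures follow earlier published methods.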

[17] = molecular target: T1, Norepinephrine transporter; assay: Inhibition of norepinephrine transporter (NET) determined using [3H]nisoxetine radioligand.; in short: as §2
[18] = test system: Rattus norvegicus; assay: Drug discrimination effect of compound in rats, expressed as percent of rats choosing the cocaine lever at dose 1 mg/kg (ip); type: functional
[19] = test system: Rattus norvegicus; assay: Drug discrimination effect of compound in rats, expressed as percent of rats choosing the cocaine lever at dose 1.7 mg/kg (ip); type: functional
[20] = test system: Rattus norvegicus; assay: Drug discrimination effect of compound in rats, expressed as percent of rats choosing the cocaine lever at dose 3 mg/kg (ip); type: functional
[21] = molecular target: T2, Sodium-dependent serotonin transporter (Rattus norvegicus, UniProt P31652); assay: Binding affinity towards serotonin transporter 5-HTT was determined using [3H]paroxetine radioligand.
In short: (§3)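 Competition binding at the 5-HTT with 0.2 nM [3H]paroxetine (final concentration). Other procedures follow earlier published methods.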

[22] = molecular target: T2, Sodium-dependent serotonin transporter; assay: Inhibitory concentration required to inhibit serotonin transporter 5-HTT was determined by using [3H]paroxetine radioligand; in short: as §3
[23] = test system: Mus musculus; assay: Percent change from vehicle in locomotor activity in mice at 10 mg/kg (ip) in 1 h; type: functional
[24] = test system: Mus musculus; assay: Percent change from vehicle in locomotor activity in mice at 10 mg/kg (ip) in 2 h; type: functional
[25] = test system: Mus musculus; assay: Percent change from vehicle in locomotor activity in mice at 10 mg/kg (ip) in 3 h; type: functional
[26] = test system: Mus musculus; assay: Percent change from vehicle in locomotor activity in mice at 10 mg/kg (ip) in 4 h; type: functional
[27] = test system: Rattus norvegicus; assay: Drug discrimination effect of compound in rats, expressed as percent of rats choosing the cocaine lever at dose 10 mg/kg (ip); type: functional
[28] = test system: Rattus norvegicus; assay: Drug discrimination effect of compound in rats, expressed as percent of rats choosing the cocaine lever at dose 5.6 mg/kg (ip); type: functional
[29] = test system: Rattus norvegicus; assay: Effective dose for drug discrimination effect in rat (ip); type: functional
In short: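 Cocaine-trained rat drug discrimination, FR10, 10-min sessions. Compound in 0.5% methyl cellulose given ip 15 min before session, usually to 7-8 rats per dose. Doses were raised from ≤20% to ≥80% cocaine-lever choice, capped at 30 mg/kg, >50% loss of pressing, or side effects.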

T2 sequence (P31652 whole entry): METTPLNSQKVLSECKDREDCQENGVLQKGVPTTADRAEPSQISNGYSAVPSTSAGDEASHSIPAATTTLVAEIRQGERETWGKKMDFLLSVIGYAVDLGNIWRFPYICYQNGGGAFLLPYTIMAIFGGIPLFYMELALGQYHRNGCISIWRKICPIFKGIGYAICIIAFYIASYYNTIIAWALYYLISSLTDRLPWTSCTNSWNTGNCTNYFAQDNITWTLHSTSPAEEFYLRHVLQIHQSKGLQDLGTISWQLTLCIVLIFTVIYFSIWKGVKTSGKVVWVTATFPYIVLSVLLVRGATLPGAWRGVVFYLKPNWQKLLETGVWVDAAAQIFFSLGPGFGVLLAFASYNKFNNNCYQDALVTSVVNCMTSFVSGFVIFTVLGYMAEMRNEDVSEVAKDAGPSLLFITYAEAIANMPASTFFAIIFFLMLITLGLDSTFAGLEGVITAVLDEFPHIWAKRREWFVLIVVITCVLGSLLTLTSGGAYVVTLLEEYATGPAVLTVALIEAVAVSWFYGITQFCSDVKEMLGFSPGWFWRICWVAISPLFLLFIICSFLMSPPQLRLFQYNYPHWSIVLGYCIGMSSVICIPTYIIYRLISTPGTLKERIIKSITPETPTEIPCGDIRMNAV
Sequence of Sodium-dependent dopamine transporter (P23977 whole entry): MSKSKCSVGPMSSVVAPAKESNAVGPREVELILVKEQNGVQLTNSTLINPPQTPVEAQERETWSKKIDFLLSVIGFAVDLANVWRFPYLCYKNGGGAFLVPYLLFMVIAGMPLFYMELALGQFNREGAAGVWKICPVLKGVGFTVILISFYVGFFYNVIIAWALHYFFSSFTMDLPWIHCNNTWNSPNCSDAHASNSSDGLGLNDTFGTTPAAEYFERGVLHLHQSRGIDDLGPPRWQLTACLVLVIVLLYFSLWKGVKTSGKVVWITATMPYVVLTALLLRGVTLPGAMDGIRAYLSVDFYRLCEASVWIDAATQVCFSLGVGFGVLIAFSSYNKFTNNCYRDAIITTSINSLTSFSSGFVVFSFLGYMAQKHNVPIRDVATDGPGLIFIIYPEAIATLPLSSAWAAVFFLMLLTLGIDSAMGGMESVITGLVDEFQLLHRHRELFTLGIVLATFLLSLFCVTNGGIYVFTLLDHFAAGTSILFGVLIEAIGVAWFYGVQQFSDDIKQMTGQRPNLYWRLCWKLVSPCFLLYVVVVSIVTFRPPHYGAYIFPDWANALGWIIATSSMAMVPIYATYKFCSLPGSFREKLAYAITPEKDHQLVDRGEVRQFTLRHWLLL
T1 sequence (Q9WTR4 whole entry): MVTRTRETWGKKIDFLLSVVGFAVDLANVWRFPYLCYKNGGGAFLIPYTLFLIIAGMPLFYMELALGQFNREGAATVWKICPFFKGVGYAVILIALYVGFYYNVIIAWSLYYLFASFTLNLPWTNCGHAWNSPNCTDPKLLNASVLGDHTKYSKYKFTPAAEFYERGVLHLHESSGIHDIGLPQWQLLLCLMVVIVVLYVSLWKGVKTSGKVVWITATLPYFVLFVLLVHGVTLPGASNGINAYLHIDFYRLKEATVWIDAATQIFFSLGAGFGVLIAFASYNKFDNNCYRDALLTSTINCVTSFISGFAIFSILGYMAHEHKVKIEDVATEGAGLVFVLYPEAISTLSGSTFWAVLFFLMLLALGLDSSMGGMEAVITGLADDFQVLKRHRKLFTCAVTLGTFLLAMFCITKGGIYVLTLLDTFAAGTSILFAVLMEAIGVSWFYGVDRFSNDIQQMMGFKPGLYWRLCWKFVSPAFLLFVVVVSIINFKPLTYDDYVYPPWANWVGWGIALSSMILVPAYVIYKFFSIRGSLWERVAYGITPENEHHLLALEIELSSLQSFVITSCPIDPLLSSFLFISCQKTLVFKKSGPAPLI

Structure (SMILES) | IC50 [1] | Change [2] | Change [3] | Change [4] | Change [5] | Change [10] | Change [11] | Change [12] | Change [13] | ED50 [14] | Ratio [15] | Ki [16] | IC50 [17] | Drug discrimination effect [20] | Ki [21] | IC50 [22] | Change [23] | Change [24] | Change [25] | Change [26] | further results
CC(C)c1cc(C2C(c3ccc(Cl)cc3)CC3CCC2N3C)on1 (stereo not drawn) | 1.19 nM | 876% | 995% | 680% | 1745% | 370% | 632% | 188% | -2% | 0.8 mg/kg | 1.9 | 575 nM | 954 nM | 63% | 211 nM | 2320 nM |  |  |  |  | Change [6]: 34%; Change [7]: 41%; Change [8]: -21%; Change [9]: -39%; Drug discrimination effect [18]: 13%; Drug discrimination effect [19]: 25%
CN1C2CCC1C(C(=O)Oc1ccccc1)C(c1ccc(Cl)cc1)C2 (stereo not drawn) |  |  |  |  |  |  |  |  |  |  |  | 213 nM | 2340 nM |  | 1780 nM | 2960 nM |  |  |  |  | 
Cc1ccc(C2CC3CCC(C2c2cc(C(C)(C)C)no2)N3C)cc1 (stereo not drawn) | 26 nM |  |  |  |  |  |  |  |  |  |  | 1820 nM | 3330 nM |  | 26000 nM | 295000 nM |  |  |  |  | 
Cc1ccc(C2CC3CCC(C2c2cc(C(C)C)no2)N3C)cc1 (stereo not drawn) | 4.5 nM | 329% | 241% | 207% | 70% | -1% | 29% | -20% | 24% | 4.7 mg/kg | 0.9 | 1550 nM | 2520 nM | 25% | 3900 nM | 42900 nM | 637% | 532% | 765% | 576% | Drug discrimination effect [27]: 86%; Drug discrimination effect [28]: 67%; ED50 [29]: 4.63 mg/kg
Cc1ccc(C2CC3CCC(C2C(=O)OC(C)C)N3C)cc1 (stereo not drawn) |  |  |  |  |  |  |  |  |  |  |  | 554 nM | 6090 nM |  | 1160 nM | 1930 nM |  |  |  |  | 
CN1C2CC[C@@H]1C[C@H](c1ccc(Cl)cc1)C2c1cc(-c2ccccc2)no1 (stereo partly drawn) |  | 331% | 456% | 377% | 378% | 11% | 27% | 45% | 76% | 3.4 mg/kg | 1.1 | 220 nM | 2420 nM | 29% | 305 nM | 504 nM | 513% | 402% | 485% | 924% | Drug discrimination effect [27]: 75%; Drug discrimination effect [28]: 63%; ED50 [29]: 4.73 mg/kg
COc1ccc(-c2cc(C3C(c4ccc(Cl)cc4)CC4CCC3N4C)on2)cc1 (stereo not drawn) | 1.57 nM | 197% | 481% | 662% | 335% | 0% | 51% | 101% | -21% | 3.7 mg/kg | 1.2 | 454 nM | 762 nM | 0% | 535 nM | 5880 nM | 521% | 1337% | 2830% | 2120% | Drug discrimination effect [18]: 0%; Drug discrimination effect [27]: 50%; Drug discrimination effect [28]: 43%
Cc1ccc(C2CC3CCC(C2c2cc(-c4ccccc4)no2)N3C)cc1 (stereo not drawn) | 1.58 nM | 244% | 369% | 283% | 329% | 48% | 139% | 89% | 154% | 2.5 mg/kg | 1.2 | 239 nM | 398 nM | 0% | 465 nM | 5110 nM | 526% | 663% | 363% | 141% | Drug discrimination effect [27]: 86%; Drug discrimination effect [28]: 75%; ED50 [29]: 4.88 mg/kg
CN1C2CCC1C(c1cc(-c3ccc(Cl)cc3)no1)C(c1ccc(Cl)cc1)C2 (stereo not drawn) | 6.42 nM | 59% | 237% | 298% | 389% | 15% | 19% | 74% | 39% | 3.6 mg/kg | 0.4 | 3790 nM | 5290 nM | 13% |  | > 76000 nM | 166% | 612% | 838% | 1372% | Drug discrimination effect [18]: 0%; Drug discrimination effect [27]: 50%; Drug discrimination effect [28]: 0%
Cc1ccc(-c2cc(C3C(c4ccc(Cl)cc4)CC4CCC3N4C)on2)cc1 (stereo not drawn) | 4.09 nM | 23% | 153% | 265% | 119% | 8% | 44% | -49% | 170% | 3.9 mg/kg | 0.7 | 1030 nM | 1710 nM | 14% | 522 nM | 5740 nM | 308% | 1034% | 1024% | 493% | Drug discrimination effect [18]: 14%; Drug discrimination effect [27]: 88%; Drug discrimination effect [28]: 50%; ED50 [29]: 5.95 mg/kg
CN1C2CCC1C(c1cc(-c3ccc(F)cc3)no1)C(c1ccc(Cl)cc1)C2 (stereo not drawn) | 1.86 nM | 271% | 463% | 479% | 392% | -26% | 38% | -77% | 37% | 2.8 mg/kg | 1.6 | 553 nM | 918 nM | 13% | 660 nM | 7260 nM | 729% | 832% | 514% | 767% | Drug discrimination effect [27]: 63%; Drug discrimination effect [28]: 43%
CN1C2CCC1C(c1cc(C(C)(C)C)no1)C(c1ccc(Cl)cc1)C2 (stereo not drawn) | 7.31 nM | 112% | 204% | 206% | -29% | 41% | 103% | 135% | 33% | 4 mg/kg | 0.9 | 3810 nM | 6320 nM | 50% | 3350 nM | 36800 nM | 388% | 769% | 1272% | 229% | Drug discrimination effect [18]: 0%; Drug discrimination effect [27]: 83%; Drug discrimination effect [28]: 88%; ED50 [29]: 3.04 mg/kg
